Reference: ChEMBL document CHEMBL1142995, “Probing the pharmacophore of ginkgolides as glycine receptor antagonists” (J Med Chem, 2007)

Experiments:
Assay type in all cases: cell-based
[1] = target: T1, Glycine receptor subunit alpha-2 (Homo sapiens, UniProt P23416); assay: Activity at human alpha-2GlyR expressed in HEK293 cells by FMP assay
T1 sequence (P23416 whole entry): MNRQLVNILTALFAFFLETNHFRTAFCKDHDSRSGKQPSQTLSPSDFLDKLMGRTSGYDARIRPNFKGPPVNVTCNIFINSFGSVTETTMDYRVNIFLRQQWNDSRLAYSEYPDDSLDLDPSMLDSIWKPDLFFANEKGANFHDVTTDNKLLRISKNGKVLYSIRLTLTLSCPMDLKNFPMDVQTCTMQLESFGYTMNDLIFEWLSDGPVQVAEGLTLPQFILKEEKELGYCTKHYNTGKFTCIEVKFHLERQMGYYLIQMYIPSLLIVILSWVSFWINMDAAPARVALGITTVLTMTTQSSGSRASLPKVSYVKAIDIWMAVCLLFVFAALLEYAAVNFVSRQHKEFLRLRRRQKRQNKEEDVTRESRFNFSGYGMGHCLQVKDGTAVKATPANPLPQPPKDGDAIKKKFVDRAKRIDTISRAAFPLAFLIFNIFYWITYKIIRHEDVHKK
Summary of the method: (§1)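 Stable HEK293 lines (α1: G418; α1β: G418 + hygromycin B; α2: hygromycin B) plated on poly-D-lysine 16-24 h. Loaded with FMP dye in HBSS/20 mM HEPES pH 7.4, antagonist present, 30 min at 37 °C. Fluorescence ex 530/em 560 nm read up to 1 min after glycine: 200 µM (α1, α1β) or 500 µM (α2). Duplicates, ≥3 experiments; IC50 from maximal responses.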

[2] = target: T2, Glycine receptor subunit alpha-1 (Homo sapiens, UniProt P23415); assay: Activity at human alpha-1GlyR expressed in HEK293 cells by FMP assay; summary of the method: as §1
T2 sequence (P23415 whole entry): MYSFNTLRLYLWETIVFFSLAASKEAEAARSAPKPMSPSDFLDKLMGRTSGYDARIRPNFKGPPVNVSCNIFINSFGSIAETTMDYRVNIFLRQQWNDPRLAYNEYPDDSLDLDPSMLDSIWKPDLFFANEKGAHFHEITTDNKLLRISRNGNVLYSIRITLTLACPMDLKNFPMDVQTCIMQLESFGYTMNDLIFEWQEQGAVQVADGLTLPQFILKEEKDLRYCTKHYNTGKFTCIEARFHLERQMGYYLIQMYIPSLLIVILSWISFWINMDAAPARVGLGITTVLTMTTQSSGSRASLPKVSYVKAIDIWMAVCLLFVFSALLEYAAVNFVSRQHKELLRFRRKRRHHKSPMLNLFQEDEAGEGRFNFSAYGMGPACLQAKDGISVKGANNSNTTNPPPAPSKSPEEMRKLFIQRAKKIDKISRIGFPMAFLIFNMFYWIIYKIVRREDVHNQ

[3] = target: T2, Glycine receptor subunit alpha-1; assay: Activity at human alpha-1-beta-GlyR expressed in HEK293 cells by FMP assay; summary of the method: as §1
[4] = target: T2, Glycine receptor subunit alpha-1; assay: Activity at human alpha-1GlyR expressed in HEK293 cells assessed as inhibition of 300 uM glycine-induced current by whole-cell patch clamp experiment

| SMILES | IC50 [1] [µM] | IC50 [2] [µM] | IC50 [3] [µM] | IC50 [4] [µM] |
| --- | --- | --- | --- | --- |
| CC(C)(C)[C@@H]1CC2OC(=O)C34OC5OC(=O)[C@H](O)C51[C@@]23CC1OC(=O)[C@](C)(O)[C@@]14O (stereo partly drawn) | > 100 | > 100 | > 100 | – |
| C[C@@H]1C(=O)O[C@H]2[C@H](O)[C@@]34[C@H]5C[C@@H](C(C)(C)C)[C@]36[C@@H](OC(=O)[C@@H]6O)O[C@@]4(C(=O)O5)[C@@]12O [GINKOLIDE B] | 3.7 | 2.9 | 2.1 | 1.7 |
| COC(=O)/C(C)=C1\CC[C@@]23C4C[C@@H](C(C)(C)C)C25C(OC(=O)[C@@H]5O)O[C@]13C(=O)O4 (stereo partly drawn) | > 100 | > 100 | > 100 | – |
| COC1C[C@]23C4C[C@@H](C(C)(C)C)C25C(OC(=O)[C@@H]5OC(C)=O)O[C@@]3(C(=O)O1)C(=O)O4 (stereo partly drawn) | > 100 | > 100 | > 100 | – |
| C[C@@H]1C(=O)O[C@H]2[C@H](O)[C@]34[C@@H]5C(=O)O[C@@]3(O[C@@H]3OC(=O)[C@H](O)[C@@]34[C@H](C(C)(C)C)[C@@H]5N=[N+]=[N-])[C@@]12O | 29 | 17 | 7.4 | – |
| C[C@@H]1C(=O)O[C@H]2C[C@]34C5OC(=O)[C@]3(OC(O)C4[C@H](C(C)(C)C)[C@H]5O)[C@]21O (stereo partly drawn) | > 100 | > 100 | > 100 | – |
| C[C@@H]1C(=O)O[C@H]2[C@H](O)[C@@]34C5OC(=O)[C@@]3(OC3OC(=O)[C@H](O)C34[C@H](C(C)(C)C)[C@H]5OS(=O)(=O)C(F)(F)F)[C@@]12O (stereo partly drawn) | > 100 | > 100 | > 100 | – |
| CC(=O)O[C@H]1C(=O)OC2O[C@@]34C(=O)OC5C[C@@H](C(C)(C)C)C21[C@@]53C[C@@H]1OC(=O)[C@@H](C)[C@@]14O (stereo partly drawn) [10-ACETOXY-GINKGOLIDE B] | > 100 | > 100 | > 100 | – |
| COC1C[C@@]23C4C[C@@H](C(C)(C)C)C25C(OC(=O)[C@@H]5OC)O[C@@]3(C(=O)O1)C(=O)O4 (stereo partly drawn) | > 100 | > 100 | > 100 | – |
| C[C@@H]1C(=O)O[C@H]2C[C@@]34[C@H]5C[C@@H](C(C)(C)C)[C@]36[C@@H](OC(=O)[C@@H]6O)O[C@@]4(C(=O)O5)[C@]21O [GINKGOLIDE A] | 2.1 | 1.9 | 0.69 | 3.8 |
| COCO[C@H]1C(=O)O[C@H]2O[C@@]34OC(=O)[C@@H]5C[C@@H](C(C)(C)C)[C@@]21[C@]53C[C@@H]1OC(=O)[C@@H](C)[C@@]14O [10-METHOXYMETHYLOXY-GINKGOLIDE A] | > 100 | > 100 | > 100 | – |
| CN[C@@H]1C2OC(=O)[C@]34OC5OC(=O)[C@H](O)C5([C@@H]1C(C)(C)C)[C@@]23[C@@H](O)[C@@H]1OC(=O)[C@@H](C)[C@@]14O (stereo partly drawn) | > 100 | > 100 | > 100 | – |
| C[C@@H]1C(=O)O[C@H]2[C@H](O)[C@]34C5OC(=O)[C@@]3(OC3OC(=O)[C@H](O)C34[C@H](C(C)(C)C)[C@@H]5OC(=O)Cc3ccccc3)[C@@]12O (stereo partly drawn) | > 100 | > 100 | > 100 | – |
| C[C@@H]1C(=O)O[C@H]2C[C@@]34C5C[C@@H](C(C)(C)C)C3C(=O)O[C@]4(C(=O)O5)[C@]21O (stereo partly drawn) | > 100 | > 100 | > 100 | – |
| COC(=O)[C@H](OC)C12C(OC)O[C@@]34C(=O)OC(C[C@H]1C(C)(C)C)[C@]23C[C@@H]1OC(=O)[C@@H](C)[C@@]14O (stereo partly drawn) | > 100 | > 100 | > 100 | – |
| CCN[C@@H]1C2OC(=O)[C@]34OC5OC(=O)[C@H](O)C5([C@@H]1C(C)(C)C)[C@@]23[C@@H](O)[C@@H]1OC(=O)[C@@H](C)[C@@]14O (stereo partly drawn) | > 100 | > 100 | > 100 | – |
| C[C@@H]1C(=O)O[C@H]2C[C@@]34O[C@@H]5OC(=O)[C@H](O)[C@@]56[C@H](C(C)(C)C)[C@H](O)C(OC3=O)[C@]64[C@]21O (stereo partly drawn) [GINKGOLIDE J] | 12 | 7.1 | 4.2 | 6.4 |

| SMILES | IC50 [1] [µM] | IC50 [2] [µM] | IC50 [3] [µM] | IC50 [4] [µM] |
| --- | --- | --- | --- | --- |
| CC(=O)O[C@@H]1C2OC(=O)[C@]34OC5OC(=O)[C@H](O)C5([C@@H]1C(C)(C)C)[C@@]23[C@@H](O)[C@@H]1OC(=O)[C@@H](C)[C@@]14O (stereo partly drawn) | > 100 | > 100 | > 100 | – |
| C[C@@H]1C(=O)O[C@H]2[C@H](O)[C@]34[C@@H]5C(=O)O[C@@]3(O[C@@H]3OC(=O)[C@H](O)[C@@]34[C@H](C(C)(C)C)[C@@H]5Cl)[C@@]12O | 13 | 7.6 | 3.2 | – |
| C[C@@H]1C(=O)O[C@H]2[C@H](O)[C@]34C5OC(=O)[C@@]3(OC3OC(=O)[C@H](O)C34[C@H](C(C)(C)C)[C@@H]5O)[C@@]12O (stereo partly drawn) | > 100 | > 100 | > 100 | – |
| CC(=O)O[C@H]1C(=O)OC2O[C@@]34C(=O)OC5C[C@@H](C(C)(C)C)C21[C@@]53C[C@@H]1OC(=O)[C@H](C)[C@@H]14 (stereo partly drawn) | > 100 | > 100 | > 100 | – |
| C[C@@H]1C(=O)O[C@H]2C[C@@]34C5C[C@@H](C(C)(C)C)C36C(=O)C(=O)OC6O[C@]4(C(=O)O5)[C@]21O (stereo partly drawn) | > 100 | > 100 | > 100 | – |
| C[C@@H]1CO[C@@H]2C[C@@]34C5C[C@@H](C(C)(C)C)C36C(OC(=O)[C@@H]6O)O[C@]4(C(=O)O5)[C@@]12O (stereo partly drawn) | > 100 | > 100 | > 100 | – |
| COC(=O)C(C)[C@H]1CC[C@@]23C4C[C@@H](C(C)(C)C)C25C(OC(=O)[C@@H]5O)O[C@]13C(=O)O4 (stereo partly drawn) | > 100 | > 100 | > 100 | – |
| C[C@@H]1C(=O)OC2[C@@H]3OCO[C@H]4C(=O)OC5OC6(C(=O)OC7C[C@@H](C(C)(C)C)C54[C@]736)[C@]21O (stereo partly drawn) | 12 | 12 | 8.9 | – |
| C[C@@H]1C(=O)O[C@@H]2[C@H]1[C@@]13OC4OC(=O)[C@H](O)C45[C@H](C(C)(C)C)[C@@H](O)C(OC1=O)[C@]53[C@H]2O (stereo partly drawn) [GINKGOLIDE M] | 1.3 | 0.78 | 0.56 | 0.65 |
| C[C@@H]1C(=O)O[C@H]2[C@H](O)[C@]34[C@@H]5C(=O)O[C@@]3(O[C@@H]3OC(=O)[C@H](O)[C@@]34[C@H](C(C)(C)C)[C@@H]5F)[C@@]12O | 4.6 | 7.3 | 3.2 | – |
| CC1=C2C(=C[C@]34C5OC(=O)[C@@]23OC2OC(=O)[C@H](O)C24[C@H](C(C)(C)C)[C@H]5O)OC1=O (stereo partly drawn) | > 100 | > 100 | > 100 | – |
| C[C@@H]1C(=O)O[C@H]2[C@H](O)[C@]34C5OC(=O)[C@@]3(OC3OC(=O)[C@H](O)C34[C@H](C(C)(C)C)C5=O)[C@@]12O (stereo partly drawn) | > 100 | > 100 | > 100 | – |
| CO[C@H]1C(=O)O[C@H]2O[C@@]34OC(=O)[C@@H]5[C@H](O)[C@@H](C(C)(C)C)[C@@]21[C@@]53[C@@H](O)[C@@H]1OC(=O)[C@@H](C)[C@@]14O | 7.8 | 9.8 | 5.2 | – |
| C[C@@H]1CO[C@H]2C[C@@]34C5C[C@@H](C(C)(C)C)C36C(OC[C@@H]6O)O[C@]4(CO5)[C@@]12O (stereo partly drawn) | > 100 | > 100 | > 100 | – |
| C[C@@H]1CO[C@H]2C[C@@]34C5C[C@@H](C(C)(C)C)C36C(OC[C@@H]6O)O[C@]4(C(=O)O5)[C@@]12O (stereo partly drawn) | > 100 | > 100 | > 100 | – |
| CC1=C2[C@H](C[C@]34[C@H]5C[C@@H](C(C)(C)C)[C@]36[C@@H](OC(=O)[C@@H]6O)O[C@]24OC5=O)OC1=O [3,14-DIDEHYDROGINKGOLIDE A] | 9.5 | 6.2 | 3.1 | – |
